Laboratory results as given in ChEMBL document CHEMBL4834402, “Discovery of TAK-981, a First-in-Class Inhibitor of SUMO-Activating Enzyme for the Treatment of Cancer” (J Med Chem, 2021).
Calls of active or inactive are those of the source. The rule behind the calls is not given here.

What was measured:
OCI-Ly10 [1] = experiment: Cytotoxicity against human OCI-LY10 cells assessed as reduction in cell viability after 72 hrs by CellTiter-Glo luminescent assay; type: functional, cell-based; conditions: OCI-Ly10, 72 h
HCT-116 [2] = experiment: Antitumor activity against human HCT116 cells xenografted in sc dosed NCr nude mouse assessed as tumor growth inhibition administered twice per day for 21 days by vernier caliper method; type: functional, organism-based; conditions: dose 150.0 mg/kg, time 21.0 day
How it was run: (§1)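 Female NCr nude mice with HCT-116 tumors, n = 10/arm, dosed subcutaneously until Day 21. Schedules were BID x21 (days 1–21) or BID BIW (days 1, 4, 8, 11, 15, 18, 21).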

[3] = Volume of distribution at steady state in rat blood at 1 mg/kg, iv; type: ADME, organism-based; conditions: read-out: Vdss
[4] = Oral bioavailability in rat plasma at 10 mg/kg; type: ADME, organism-based
[5] = Volume of distribution at steady state in rat plasma at 1 mg/kg, iv; type: ADME, organism-based; conditions: read-out: Vdss
HCT-116 [6] = experiment: Antitumor activity against human HCT116 cells xenografted in sc dosed NCr nude mouse assessed as tumor growth inhibition administered on day 1, 4, 8, 11, 15, 18 and 21 by vernier caliper method; type: functional, organism-based; conditions: dose 200.0 mg/kg, time 21.0 day; how it was run: as §1
NEDD8 activating enzyme = molecular target: T1, NEDD8 activating enzyme (Homo sapiens, UniProt Q8TBC4); experiment: Inhibition of recombinant NAE (unknown origin) in presence of ATP at Km concentration by HTRF assay; type: protein-complex assay
T1 sequence (Q8TBC4 whole entry): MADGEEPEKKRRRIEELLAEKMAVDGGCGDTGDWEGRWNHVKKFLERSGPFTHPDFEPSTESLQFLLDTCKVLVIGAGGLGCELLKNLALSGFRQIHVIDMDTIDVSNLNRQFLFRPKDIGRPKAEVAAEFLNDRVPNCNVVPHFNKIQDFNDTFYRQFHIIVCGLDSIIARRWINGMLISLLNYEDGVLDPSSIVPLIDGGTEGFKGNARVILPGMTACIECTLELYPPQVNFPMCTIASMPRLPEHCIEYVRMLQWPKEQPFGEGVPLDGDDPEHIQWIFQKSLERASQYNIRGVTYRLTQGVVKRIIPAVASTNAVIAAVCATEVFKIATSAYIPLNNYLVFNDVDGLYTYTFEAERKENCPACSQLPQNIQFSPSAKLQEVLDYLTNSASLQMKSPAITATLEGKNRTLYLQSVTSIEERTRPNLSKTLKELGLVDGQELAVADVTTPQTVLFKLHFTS
T1 sequence (Q13564 whole entry): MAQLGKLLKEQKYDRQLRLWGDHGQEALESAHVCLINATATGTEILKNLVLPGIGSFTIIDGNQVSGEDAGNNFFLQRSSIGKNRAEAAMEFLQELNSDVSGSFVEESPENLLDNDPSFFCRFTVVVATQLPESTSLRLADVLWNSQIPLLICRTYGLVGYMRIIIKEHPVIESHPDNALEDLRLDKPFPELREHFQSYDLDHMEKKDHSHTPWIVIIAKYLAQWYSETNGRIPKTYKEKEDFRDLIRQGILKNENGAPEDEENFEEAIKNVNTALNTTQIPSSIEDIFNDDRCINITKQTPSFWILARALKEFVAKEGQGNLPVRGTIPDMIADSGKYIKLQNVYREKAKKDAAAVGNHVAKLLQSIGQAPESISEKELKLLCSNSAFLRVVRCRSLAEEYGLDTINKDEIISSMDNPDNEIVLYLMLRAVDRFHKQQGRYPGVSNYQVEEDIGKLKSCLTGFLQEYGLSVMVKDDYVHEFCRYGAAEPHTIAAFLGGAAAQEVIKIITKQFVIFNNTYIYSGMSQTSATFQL

[7] = Half life in rat blood at 1 mg/kg, iv; type: ADME, organism-based
[8] = Lipophilicity, logD of compound at pH 7.4; type: physicochemical; conditions: buffer
[9] = Apparent permeability across basolateral to apical side in human Caco2 cells; type: ADME, cell-based; conditions: Caco-2
[10] = Apparent permeability across apical to basolateral side in human Caco2 cells; type: ADME, cell-based; conditions: Caco-2
[11] = AUC in rat plasma at 1 mg/kg, iv; type: ADME, organism-based; set-up: dose 1 mg/kg
Carbonic anhydrase 1 = Carbonic anhydrase 1 (Homo sapiens, UniProt P00915); experiment: Inhibition of human erythrocyte CA1 using fluorescein diacetate as substrate at […] by fluorometric esterase assay
Chain of Carbonic anhydrase 1 (P00915 whole entry): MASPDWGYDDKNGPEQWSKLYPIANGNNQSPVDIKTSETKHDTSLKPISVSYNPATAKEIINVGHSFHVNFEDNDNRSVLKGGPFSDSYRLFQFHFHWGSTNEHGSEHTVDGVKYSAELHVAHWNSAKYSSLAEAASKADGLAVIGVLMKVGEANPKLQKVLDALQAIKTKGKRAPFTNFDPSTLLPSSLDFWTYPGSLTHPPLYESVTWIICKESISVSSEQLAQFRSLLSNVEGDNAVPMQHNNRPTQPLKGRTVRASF

[12] = AUC in rat blood at 10 mg/kg, po; type: ADME, organism-based; set-up: dose 10 mg/kg
[13] = Clearance in rat plasma at 1 mg/kg, iv; type: ADME, organism-based; conditions: in vivo
HCT-116 [14] = experiment: Antitumor activity against human HCT116 cells xenografted in sc dosed NCr nude mouse assessed as tumor growth inhibition administered on day 1, 2, 8, 9, 15, […] and […] by vernier caliper method; type: functional, organism-based; conditions: dose 150.0 mg/kg, time 21.0 day
[15] = Dissociation constant , pKa of the compound; type: physicochemical
[16] = AUC in rat plasma at 10 mg/kg, po; type: ADME, organism-based; set-up: dose 10 mg/kg
[17] = Oral bioavailability in rat blood at 10 mg/kg; type: ADME, organism-based
HCT-116 [18] = experiment: Cytotoxicity against human HCT116 cells assessed as reduction in cell viability after 72 hrs by CellTiter-Glo luminescent assay; type: functional, cell-based; conditions: HCT-116, 72 h
[19] = Clearance in rat blood at 1 mg/kg, iv; type: ADME, organism-based; conditions: in vivo
[20] = AUC in rat blood at 1 mg/kg, iv; type: ADME, organism-based; set-up: dose 1 mg/kg
[21] = Half life in rat plasma at 1 mg/kg, iv; type: ADME, organism-based
HCT-116 [22] = experiment: Antitumor activity against human HCT-116 cells xenografted in Ncr/nude mouse assessed as tumor growth inhibition at 50 mg/kg, sc administered once daily for 21 days and measured twice weekly; type: functional, organism-based; conditions: time 21.0 day
How it was run: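 Female Ncr/nude mice carrying HCT-116 tumors (~200 mm3) were randomized, n = 8/group, with treatment from Day 1. Schedules were QD x21 (Days 1–21) or QD x3/week (three consecutive dosing days, four off). Tumor volume was measured twice weekly.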

OCI-Ly10 [23] = experiment: Antitumor activity against human OCI-Ly10 cells xenografted in CB17 SCID mouse assessed as tumor growth inhibition at 50 mg/kg, sc mg/kg administered once daily for 21 days and measured twice weekly; type: functional, organism-based; conditions: time 21.0 day
How it was run: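 Female CB17 SCID mice carrying OCI-Ly10 tumors (~200 mm3) were randomized, n = 8/group, with treatment from Day 1. Schedules were QD x21 (Days 1–21) or QD x3/week (three consecutive dosing days, four off). Tumor volume was measured twice weekly.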

[24] = molecular target: T2, SUMO-activating enzyme (Homo sapiens) (UniProt Q9UBE0+Q9UBT2); experiment: Inhibition of SAE in human HCT116 cells xenografted in NCr nude mouse assessed as reduction in SUMO2/3 protein conjugates at 50 mg/kg, iv and measured up to 16 hrs by immunohistochemistry analysis; type: organism-based; conditions: HCT-116
How it was run: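 HCT-116 tumors in female Ncr nude mice, n = 3 per time point, after a single IV dose at t = 0. SUMO2/3 conjugation in tumors measured by IHC at 2, 4, 8 and 16 h. Read-out is nuclei staining positive for SUMO2/3 conjugates over total nuclei, normalized to vehicle-treated animals (time = 0 h), expressed as percent inhibition.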

[25] = molecular target: T2, SUMO-activating enzyme (Homo sapiens); experiment: Inhibition of SAE in human HCT116 cells xenografted in NCr nude mouse assessed as improvement in SUMO-inhibitor adduct durability at 50 mg/kg, iv and measured up to 16 hrs by mass spectrometry; type: organism-based; conditions: HCT-116
How it was run: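 Single IV dose at t = 0 to female Ncr nude mice bearing HCT-116 tumors, n = 3 per time point. Tumors harvested 2, 4, 8 and 16 h post-injection. Read-out is the adduct/SAE ratio: quantity of SUMO-compound adduct over quantity of total SAE enzyme, both measured by mass spectrometry. Values are averaged per time point.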

SUMO-activating enzyme [26] = molecular target: T3, SUMO-activating enzyme (Homo sapiens, UniProt Q9UBT2); experiment: Inhibition of recombinant SAE (unknown origin) assessed as reduction in transfer of SUMO1 to UBC9 using SUMO1 as a substrate in presence of ATP at Km concentration by HTRF assay; type: protein-complex assay
T3 sequence (Q9UBE0 whole entry): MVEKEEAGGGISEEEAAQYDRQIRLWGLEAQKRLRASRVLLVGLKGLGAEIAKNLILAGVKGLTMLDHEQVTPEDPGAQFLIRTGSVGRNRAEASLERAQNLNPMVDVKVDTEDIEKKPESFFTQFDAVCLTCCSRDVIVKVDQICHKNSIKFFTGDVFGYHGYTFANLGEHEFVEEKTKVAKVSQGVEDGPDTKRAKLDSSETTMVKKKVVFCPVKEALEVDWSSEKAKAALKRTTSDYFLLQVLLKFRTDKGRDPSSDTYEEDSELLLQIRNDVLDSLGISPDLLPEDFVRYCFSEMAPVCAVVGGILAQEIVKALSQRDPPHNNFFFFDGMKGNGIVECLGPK
T3 sequence (Q9UBT2 whole entry): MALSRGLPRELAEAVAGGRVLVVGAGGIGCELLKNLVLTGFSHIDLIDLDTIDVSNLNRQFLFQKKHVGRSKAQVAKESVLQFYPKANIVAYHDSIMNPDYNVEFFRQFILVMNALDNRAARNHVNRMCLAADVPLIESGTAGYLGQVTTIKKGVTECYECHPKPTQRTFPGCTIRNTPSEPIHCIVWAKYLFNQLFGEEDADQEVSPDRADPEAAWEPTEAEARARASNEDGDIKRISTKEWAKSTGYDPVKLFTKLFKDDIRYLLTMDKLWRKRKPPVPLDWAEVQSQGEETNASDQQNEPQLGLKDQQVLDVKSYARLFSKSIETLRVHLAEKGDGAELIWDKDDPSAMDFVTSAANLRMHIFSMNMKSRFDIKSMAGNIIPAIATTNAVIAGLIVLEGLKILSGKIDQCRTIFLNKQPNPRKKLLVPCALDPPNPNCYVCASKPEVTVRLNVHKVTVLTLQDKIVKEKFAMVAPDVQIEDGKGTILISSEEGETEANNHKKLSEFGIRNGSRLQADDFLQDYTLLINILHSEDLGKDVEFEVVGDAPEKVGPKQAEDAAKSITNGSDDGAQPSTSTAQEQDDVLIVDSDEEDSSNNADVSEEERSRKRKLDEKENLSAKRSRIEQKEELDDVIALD
How it was run: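 HTRF transthiolation assay measuring transfer of SUMO1 to UBC9, the E2 for SAE.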

SUMO-activating enzyme [27] = molecular target: T3, SUMO-activating enzyme; experiment: Inhibition of SAE in human HCT116 cells assessed as redistribution of SUMO2/3 proteins from nucleus to cytosol preincubated for 2 hrs followed by compound washout and measured immediately by immunofluorescence assay; type: cell-based, HCT-116
How it was run: (§2)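 Washout format of the SUMO2/3 immunofluorescence assay in HCT116 cells. Cells were exposed to a range of concentrations for 2 h, then washed free of compound.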

[28] = Inhibition of recombinant UAE (unknown origin) in presence of ATP at Km concentration by HTRF assay; set-up: species or system Homo sapiens
SUMO-activating enzyme [29] = molecular target: T3, SUMO-activating enzyme; experiment: Inhibition of SAE in human HCT116 cells assessed as reduction in redistribution of SUMO2/3 proteins from nucleus to cytosol incubated for 4 hrs by immunofluorescence assay; type: cell-based, HCT-116
How it was run: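 HCT-116 cells exposed to compound across a concentration range for 4 h, then stained with anti-SUMO2/3 monoclonal antibody. Automated imaging scored the nuclear (inner) to cytoplasmic (outer) SUMO2/3 ratio. IC50 taken from the dose response.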

SUMO-activating enzyme [30] = molecular target: T3, SUMO-activating enzyme; experiment: Inhibition of SAE in human HCT116 cells assessed as redistribution of SUMO2/3 proteins from nucleus to cytosol preincubated for 2 hrs followed by compound washout and measured after 8 hrs by immunofluorescence assay; type: cell-based, HCT-116; how it was run: as §2

## NS(=O)(=O)OC[C@H]1C[C@@H](Nc2ncncc2C(=O)c2ccn(Cc3cccc(Br)c3)n2)C[C@@H]1O
OCI-Ly10 [1]
  EC50: 55 nM
HCT-116 [2]
  Activity: Dose-Dependent Effect
[3]
  Vd: 0.1 L/kg
[4]
  bioavailability: 7.1%
[5]
  Vd: 5.1 L/kg
HCT-116 [6]
  Activity: Dose-Dependent Effect
NEDD8 activating enzyme
  IC50: 228 nM
[7]
  half-life: 1.2 h
[8]
  logD: 2.6
[9]
  Papp B→A: 64 ×10⁻⁶ cm/s
[10]
  Papp A→B: 1.2 ×10⁻⁶ cm/s
[11]
  AUC: 0.4 µM·h
Carbonic anhydrase 1
  IC50: 50 nM
[12]
  AUC: 10.8 µM·h
[13]
  clearance: 85 mL/min/kg
HCT-116 [14]
  Activity: Dose-Dependent Effect
[15]
  pKa: 3.6
[16]
  AUC: 0.1 µM·h
[17]
  bioavailability: 6.9%
HCT-116 [18]
  EC50: 90 nM
[19]
  clearance: 1.67 mL/min/kg
[20]
  AUC: 19.1 µM·h
[21]
  half-life: 0.9 h

## Cc1sc(C(=O)c2cncnc2N[C@@H]2C[C@H](COS(N)(=O)=O)[C@@H](O)C2)cc1C1OCCc2ccc(Cl)cc21 (stereo in doubt)
HCT-116 [22]
  Activity: Active
OCI-Ly10 [23]
  Activity: Active
[24]
  inhibition: Active
[25]
  inhibition: Active

## Cc1sc(C(=O)c2cncnc2N[C@@H]2C[C@H](COS(N)(=O)=O)[C@@H](O)C2)cc1C(N)c1cccc(Cl)c1 (stereo partly drawn)
SUMO-activating enzyme [26]
  IC50: 0.2 nM
NEDD8 activating enzyme
  IC50: 235 nM
SUMO-activating enzyme [27]
  IC50: 19 nM
[28]
  IC50: > 1000 nM
SUMO-activating enzyme [29]
  IC50: 16 nM
SUMO-activating enzyme [30]
  IC50: 38 nM
